Published values pooled from the literature.
Compare with care: the assays were run in different laboratories.
Read-out: cell growth or viability

Compound | cell line | assay | conditions | quantity | value
CCCCCCCCCCCCCCCCCCOCC(COP(=O)([O-])OCC[N+](C)(C)C)OC (stereo not drawn) | HOP-62 | SRB | 10 µM | inhibition | 56%
O=C(NCC1CC1)c1ccc(-c2nc3ccc4[nH]ncc4c3c3c2CCCC3)cc1 | K562 | resazurin | 72 h | GI50 | > 10000 nM
COC(=O)CNC(=O)C(=O)OC | OCI-Ly1 | ATP luminescence | 0.5 µM, 5 days | viability | 168%
O=C(Nc1ccc(-c2ccccc2)cc1)[C@H]1O[C@H](O[C@@H]2[C@@H](OCc3ccc4ccccc4c3)[C@H](O[C@H]3O[C@H](CNS(=O)(=O)O)[C@@H](OCc4ccc5ccccc5c4)C[C@H]3NS(=O)(=O)O)[C@@H](NS(=O)(=O)O)C[C@H]2NS(=O)(=O)O)[C@H](OCc2ccc3ccccc3c2)[C@@H](NS(=O)(=O)O)[C@@H]1OCc1ccc2ccccc2c1 | 4T1 | CCK-8 | 48 h | EC50 | 12.5 µM
Cc1n[nH]c2ccc3nc(-c4ccc(C(=O)NCCN5CCCC5)cc4)c4c(c3c12)CCCC4 | K562 | resazurin | 72 h | GI50 | 2300 nM
O=C(Nc1cccc(Br)c1)c1cccc(S(=O)(=O)N2CCCCCC2)c1 | OCI-Ly1 | ATP luminescence | 1 µM, 5 days | viability | 153%
CCCCCCCCCCCCCCCCCCOc1ccccc1CC(=O)OCC[N+](CC)(CC)CC | HOP-62 | SRB | 10 µM | inhibition | 59%
C[C@H](Nc1ccc2c(c1)OCCn1cc(N3C(=O)OC[C@H]3C(F)F)nc1-2)C(N)=O | ESS-1 | ATP luminescence | 5 days | EC50 | 0.341 µM
O=C(NCCN1CCCC1)c1ccc(-c2nc3ccc4[nH]ncc4c3c3c2CCCC3)c(F)c1 | K562 | resazurin | 72 h | GI50 | 1700 nM
CCCCCCCCCCCCCCCCCCOc1cccc(CC(=O)OCC[N+](C)(C)C)c1 | HOP-62 | SRB | 10 µM | inhibition | 3.94%
O=C(/C=C/c1cccc(C(=O)NO)c1)NO | OCI-Ly1 | ATP luminescence | 0.1 µM, 5 days | viability | 181%
CCCCCCCCCCCCCCCCCCOc1ccccc1CC(=O)OCC[N+](C)(C)C | HOP-62 | SRB | 10 µM | inhibition | 95.1%
CC(=O)OC[C@H]1O[C@@H](n2cnc(N)nc2=O)[C@H](OC(C)=O)[C@@H]1OC(C)=O | OCI-Ly1 | ATP luminescence | 0.5 µM, 5 days | viability | 169%
Cc1n[nH]c2ccc3nc(-c4ccc(C(=O)NCCN(C)C)cc4F)c4c(c3c12)CCCCC4 | K562 | resazurin | 72 h | GI50 | 2000 nM
CCCCCCCCCCCCCCCCCCOc1ccccc1CC(=O)OCC[N+]1(C)CCOCC1 | HOP-92 | SRB | 10 µM | inhibition | 55.8%
